The test system of data set [1] is HEK293. Description: Inhibition of Influenza A virus (A/Viet Nam/1203/2004(H5N1)) hemagglutinin-mediated entry in HEK293 cells compound pretreated with target cells for 15 mins prior infection measured 48 hrs post infection by luciferase reporter assay. The class given is cell-based. Put shortly: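 Entry screen: HIV-based pseudotype bearing H5N1 hemagglutinin (HA). Compounds tested at 30.0 μM. Value reported as percent inhibition of HA-mediated entry.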

Data set [2] can be described thus: Antiinflammatory activity in mouse peritoneal macrophages assessed as inhibition of LPS-induced NO production at 10 uM. To be noted: Peritoneal macrophage cell. In kind it is functional.
Data set [3] is described as follows: Cytotoxicity against HEK293 cells infected with Influenza A virus (A/Viet Nam/1203/2004(H5N1)). The note with it: human. The class given is cell-based. Put shortly: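 Cytotoxicity measured on 293T cells and reported as CC50 (μmol/L).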
The test system of data set [4] is Human immunodeficiency virus 1. Description: Antiviral activity against VSV-G protein pseudotyped HIV1 system in HEK293T cells assessed as reduction in p24 level after 48 hrs by ELISA. The note with it: Human immunodeficiency virus 1, HEK-293T. The class given is functional, organism-based. Put shortly:
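VSV-G-pseudotyped HIV used as a counter-screen to judge the specificity of HA-directed entry inhibitors.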

Data set [5] in a line: Antiinflammatory activity in mouse peritoneal macrophages assessed as inhibition of LPS-induced NO production at 1 uM. In kind it is functional. The note with it: Peritoneal macrophage cell.
For data set [6], the system named is HEK293. Description: Cytotoxicity against HEK293 cells infected with VSV-G protein pseudotyped HIV1. In kind it is cell-based. To be noted: Homo sapiens.

pIC50: −log10 of the molar value.

Turning to `CC(C)=CCC[C@@H](C)[C@H]1C2=C(C(=O)OC2)[C@H]2C[C@H]2[C@H](C)C[C@H]1O`, the inhibition in the data set on HEK293 [1] was 62%. The inhibition at 10 µM in data set [2] was under 50%. In data set [3], the CC50 is over 60 µM.

Regarding `Cc1ccnc2c1NC(=O)c1cccnc1N2C1CC1` [NEVIRAPINE], the pIC50 in data set [4] was 7.30.

Consider `CC(C)=CCC[C@@H](C)[C@@H]1[C@H](O)C/C(C)=C/C/C=C(/C=O)[C@H]1C=O`, for which the inhibition at 1 µM in data set [5] is under 50%. Moreover, the inhibition with HEK293 [1] was 59%. Further, in data set [2], the inhibition at 10 µM is 86%. Also, the CC50 in data set [3] was over 60 µM.

For `CC(=O)OC[C@@H]1/C(C=O)=C\C/C=C(\C)C[C@@H](O)[C@H]1[C@H](C)CCC=C(C)C`, the figures for the pIC50 (in the data set with HEK293 [6]; in data set [4]) were under 4.22 and 4.66, respectively. Moreover, the inhibition at 10 µM in data set [2] is under 50%.

With `C=C1CC[C@@H]([C@@](C)(O)CCC=C(C)C)[C@@H](O)[C@@H]2C(C)=CC[C@@H]12`, the inhibition at 1 µM in data set [5] is under 50%. For the same compound, the results for the pIC50 (in the data set on HEK293 [6]; in data set [4]) were under 4.22 and 4.62, respectively. In data set [2], the inhibition at 10 µM was 90%.

As for `C=C1CC[C@@H](O)[C@@]2(C)C[C@@H](OC(C)=O)C3=C(C(C)C)CC[C@]3(C)C[C@]12O`, the values for the pIC50 (in the data set on HEK293 [6]; in data set [4]) were 4.28 and 4.79, respectively. In data set [2], the inhibition at 10 µM is under 50%.

On to `C=C1C[C@@H](O)[C@@H]([C@H](C)CCC=C(C)C)[C@@H](O)[C@@H]2C(C)=CC[C@@H]12`, for which the pIC50 in the data set with HEK293 [6] is under 4.22; in data set [4], 4.58. Also, the inhibition at 10 µM in data set [2] is under 50%.

Turning to `CC(=O)O[C@H]1C/C=C(\C)CC[C@@H]([C@H](C)CCC=C(C)C)[C@@H](O)/C=C/1C`, the pIC50 in the data set with HEK293 [6] was under 4.22; in data set [4] it was 4.52. Moreover, the inhibition at 10 µM in data set [2] is under 50%.

For `C=C1C[C@H](O)[C@@H]([C@@](C)(O)CCC=C(C)C)[C@@H](O)[C@@H]2C(C)=CC[C@@H]12`, in the data set on HEK293 [1], the inhibition is 50%. In addition, the inhibition at 10 µM in data set [2] is under 50%. The CC50 in data set [3] was over 60 µM.

As for `C/C1=C/CC/C(C)=C/C[C@@]2(C)CC[C@@](O)(C(C)C)[C@@H]2CC1=O` (relative stereo), the inhibition in the data set with HEK293 [1] came out at 56%. Besides, the inhibition at 10 µM in data set [2] was under 50%. Also, the CC50 in data set [3] is over 60 µM.

Source of the values: ChEMBL document CHEMBL3351586, “Diterpenes from a Chinese collection of the brown alga Dictyota plectens” (J Nat Prod, 2014).
